Results on 5 compounds are retold here after ChEMBL document CHEMBL1649423, “Inhibition of lymphoid tyrosine phosphatase by benzofuran salicylic acids” (J Med Chem, 2011).

Each structure is given as a SMILES string.

Test [1] deals with T1, Receptor-type tyrosine-protein phosphatase C (Homo sapiens, UniProt P08575).
T1 sequence (P08575 whole entry): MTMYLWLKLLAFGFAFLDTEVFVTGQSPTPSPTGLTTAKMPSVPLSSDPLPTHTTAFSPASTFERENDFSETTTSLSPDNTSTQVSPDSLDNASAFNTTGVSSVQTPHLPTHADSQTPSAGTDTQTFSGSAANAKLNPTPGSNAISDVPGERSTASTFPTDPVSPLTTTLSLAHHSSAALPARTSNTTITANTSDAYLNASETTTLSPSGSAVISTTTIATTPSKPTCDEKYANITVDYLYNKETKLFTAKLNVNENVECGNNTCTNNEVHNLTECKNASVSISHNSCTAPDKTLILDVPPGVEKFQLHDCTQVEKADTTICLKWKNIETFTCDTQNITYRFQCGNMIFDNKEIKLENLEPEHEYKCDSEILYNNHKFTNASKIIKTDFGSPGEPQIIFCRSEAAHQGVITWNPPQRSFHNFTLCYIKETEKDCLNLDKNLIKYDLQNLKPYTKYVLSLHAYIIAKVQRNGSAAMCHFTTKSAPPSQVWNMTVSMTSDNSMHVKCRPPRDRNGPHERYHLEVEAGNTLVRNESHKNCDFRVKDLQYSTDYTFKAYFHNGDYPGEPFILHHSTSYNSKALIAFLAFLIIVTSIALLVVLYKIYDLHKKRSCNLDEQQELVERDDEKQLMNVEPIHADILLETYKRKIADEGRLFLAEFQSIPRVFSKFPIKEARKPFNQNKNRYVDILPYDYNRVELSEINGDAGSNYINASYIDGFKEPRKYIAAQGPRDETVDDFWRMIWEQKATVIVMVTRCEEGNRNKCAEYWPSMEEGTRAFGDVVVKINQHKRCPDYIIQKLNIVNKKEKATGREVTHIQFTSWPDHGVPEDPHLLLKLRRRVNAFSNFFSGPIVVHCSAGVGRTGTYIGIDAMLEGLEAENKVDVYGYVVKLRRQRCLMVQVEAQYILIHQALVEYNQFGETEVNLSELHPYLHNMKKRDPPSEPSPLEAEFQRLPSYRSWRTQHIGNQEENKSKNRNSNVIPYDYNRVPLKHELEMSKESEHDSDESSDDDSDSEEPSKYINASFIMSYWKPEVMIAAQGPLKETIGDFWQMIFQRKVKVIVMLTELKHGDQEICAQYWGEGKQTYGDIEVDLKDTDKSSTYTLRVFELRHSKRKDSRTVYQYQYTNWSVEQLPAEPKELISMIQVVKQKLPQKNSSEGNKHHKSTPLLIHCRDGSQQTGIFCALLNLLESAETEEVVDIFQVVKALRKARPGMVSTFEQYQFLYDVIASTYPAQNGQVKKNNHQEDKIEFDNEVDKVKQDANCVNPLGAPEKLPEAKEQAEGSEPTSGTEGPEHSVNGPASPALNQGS
As to the kind of experiment: Inhibition of CD45. An outline of the steps: (§1)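 Fluorometric DiFMUP hydrolysis at 30 C in 50 mM Bis-Tris pH 6.0 (ionic strength 50 mM with NaCl), 1 mM DTT, 5% DMSO, 1% PEG8000. DiFMUP fixed at each PTP's Km. Initial rates read at ex 360/em 460 nm across several compound concentrations. No-enzyme control used to correct for nonenzymatic hydrolysis. HePTP was recombinant in-house; PTP1B, Shp1, CD45 and LAR were commercial recombinant enzymes.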

Test [2] deals with T2, Tyrosine-protein phosphatase non-receptor type 7 (Homo sapiens, UniProt P35236).
T2 sequence (P35236 whole entry): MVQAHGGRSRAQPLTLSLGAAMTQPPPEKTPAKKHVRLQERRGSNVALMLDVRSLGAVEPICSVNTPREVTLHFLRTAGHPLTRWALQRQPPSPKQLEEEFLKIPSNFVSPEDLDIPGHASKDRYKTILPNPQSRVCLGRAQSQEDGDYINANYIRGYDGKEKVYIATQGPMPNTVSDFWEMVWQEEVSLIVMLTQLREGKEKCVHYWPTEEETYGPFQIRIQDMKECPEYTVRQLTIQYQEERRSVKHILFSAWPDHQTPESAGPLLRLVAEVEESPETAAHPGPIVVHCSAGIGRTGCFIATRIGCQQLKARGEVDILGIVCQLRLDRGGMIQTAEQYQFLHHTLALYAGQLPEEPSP
As to the kind of experiment: Inhibition of HePTP. The procedure, abridged: as §1

Test [3] has as its target Receptor-type tyrosine-protein phosphatase F (Homo sapiens, UniProt P10586). As to the kind of experiment: Inhibition of LAR. An outline of the steps:
as §1

For test [4], the target named is T3, Tyrosine-protein phosphatase non-receptor type 1 (Homo sapiens, UniProt P18031).
T3 sequence (P18031 whole entry): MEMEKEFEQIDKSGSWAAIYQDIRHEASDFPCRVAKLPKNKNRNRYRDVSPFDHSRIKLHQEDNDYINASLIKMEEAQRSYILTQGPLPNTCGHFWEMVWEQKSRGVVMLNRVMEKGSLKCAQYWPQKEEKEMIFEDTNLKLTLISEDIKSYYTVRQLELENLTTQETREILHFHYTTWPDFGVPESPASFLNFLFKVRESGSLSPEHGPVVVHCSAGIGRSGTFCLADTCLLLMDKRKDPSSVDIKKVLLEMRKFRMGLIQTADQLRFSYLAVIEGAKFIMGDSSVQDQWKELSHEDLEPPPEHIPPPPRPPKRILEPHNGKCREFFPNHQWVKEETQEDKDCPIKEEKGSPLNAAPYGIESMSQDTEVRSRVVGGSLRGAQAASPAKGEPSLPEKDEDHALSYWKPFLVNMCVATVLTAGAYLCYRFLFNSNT
The test is described as follows: Inhibition of PTP1B. The procedure, abridged:
as §1

Receptor-type tyrosine-protein phosphatase F, sequence (P10586 whole entry): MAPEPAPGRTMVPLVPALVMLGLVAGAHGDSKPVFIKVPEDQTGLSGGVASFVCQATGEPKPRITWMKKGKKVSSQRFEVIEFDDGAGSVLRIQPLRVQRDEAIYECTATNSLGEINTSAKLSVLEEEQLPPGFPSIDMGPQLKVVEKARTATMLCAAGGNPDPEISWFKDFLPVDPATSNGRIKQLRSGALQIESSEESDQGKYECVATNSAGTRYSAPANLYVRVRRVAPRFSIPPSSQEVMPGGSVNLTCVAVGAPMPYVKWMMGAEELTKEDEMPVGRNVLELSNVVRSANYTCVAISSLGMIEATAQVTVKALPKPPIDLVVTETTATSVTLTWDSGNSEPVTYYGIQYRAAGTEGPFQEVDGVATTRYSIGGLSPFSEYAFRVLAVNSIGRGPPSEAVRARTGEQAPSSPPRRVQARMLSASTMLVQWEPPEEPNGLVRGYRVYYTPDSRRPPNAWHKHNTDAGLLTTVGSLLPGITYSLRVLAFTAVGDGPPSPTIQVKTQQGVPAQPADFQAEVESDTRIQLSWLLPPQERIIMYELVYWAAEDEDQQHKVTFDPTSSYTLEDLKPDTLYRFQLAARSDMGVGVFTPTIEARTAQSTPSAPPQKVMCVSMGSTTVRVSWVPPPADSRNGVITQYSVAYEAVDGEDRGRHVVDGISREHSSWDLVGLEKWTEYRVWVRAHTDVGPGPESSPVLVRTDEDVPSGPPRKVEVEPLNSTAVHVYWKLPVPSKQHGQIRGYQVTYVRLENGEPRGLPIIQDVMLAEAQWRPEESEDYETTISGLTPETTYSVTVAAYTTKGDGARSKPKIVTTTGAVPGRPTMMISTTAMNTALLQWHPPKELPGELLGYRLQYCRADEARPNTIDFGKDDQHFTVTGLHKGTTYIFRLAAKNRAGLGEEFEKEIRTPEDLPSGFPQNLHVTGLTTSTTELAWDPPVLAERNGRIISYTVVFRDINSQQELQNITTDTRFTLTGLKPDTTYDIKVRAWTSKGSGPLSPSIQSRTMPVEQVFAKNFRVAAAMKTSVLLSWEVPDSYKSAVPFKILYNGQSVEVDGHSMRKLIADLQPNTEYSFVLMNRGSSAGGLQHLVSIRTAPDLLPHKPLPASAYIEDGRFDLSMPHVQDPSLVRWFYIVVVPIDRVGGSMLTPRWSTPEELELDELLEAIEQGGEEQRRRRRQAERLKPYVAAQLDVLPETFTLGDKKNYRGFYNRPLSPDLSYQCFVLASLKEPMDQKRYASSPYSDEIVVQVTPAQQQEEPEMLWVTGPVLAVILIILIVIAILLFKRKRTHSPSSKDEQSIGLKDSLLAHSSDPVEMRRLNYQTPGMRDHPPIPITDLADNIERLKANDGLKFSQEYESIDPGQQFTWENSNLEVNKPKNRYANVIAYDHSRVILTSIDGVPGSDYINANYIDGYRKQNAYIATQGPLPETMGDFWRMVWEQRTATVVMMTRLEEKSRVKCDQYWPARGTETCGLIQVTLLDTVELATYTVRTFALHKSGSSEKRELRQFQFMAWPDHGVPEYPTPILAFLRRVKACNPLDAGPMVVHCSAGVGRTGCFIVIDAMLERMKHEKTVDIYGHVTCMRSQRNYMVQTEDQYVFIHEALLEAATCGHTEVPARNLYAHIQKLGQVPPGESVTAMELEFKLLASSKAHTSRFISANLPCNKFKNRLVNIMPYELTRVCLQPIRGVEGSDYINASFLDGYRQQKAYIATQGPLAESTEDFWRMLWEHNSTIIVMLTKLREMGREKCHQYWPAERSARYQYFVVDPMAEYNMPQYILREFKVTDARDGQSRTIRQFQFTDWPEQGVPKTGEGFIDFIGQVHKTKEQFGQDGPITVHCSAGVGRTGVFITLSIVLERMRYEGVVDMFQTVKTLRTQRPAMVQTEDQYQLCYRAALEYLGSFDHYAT

A word on the IC50: it is the concentration at which inhibition is half-maximal. A high value points to lower potency. With `COc1ccc(-c2oc3cc(O)c(C(=O)O)cc3c2-c2cn(CCCC(=O)Nc3cccc4ccccc34)nn2)cc1`, the IC50 in test [1] stood at 0.41 µM; in test [2], 3.7 µM; in test [3], 25.5 µM; in test [4], 0.19 µM.

In the case of `Cc1ccc(-c2oc3cc(O)c(C(=O)O)cc3c2-c2cn(CCCC(=O)Nc3ccc(Cl)c4ccccc34)nn2)cc1`, the IC50 in test [1] came out at 1.05 µM; in test [2] it was 3.69 µM; in test [3], 23.7 µM; in test [4] it was 0.205 µM.

Regarding `Cc1ccc(-c2oc3cc(O)c(C(=O)O)cc3c2-c2cn(CCCC(=O)Nc3cccc4ccccc34)nn2)cc1`, the IC50 came to 0.681 µM in test [1], 4.07 µM in test [2], 36.1 µM in test [3] and 0.214 µM in test [4].

Regarding `COc1ccc2nc(NC(=O)CCCn3cc(-c4c(-c5cccc(C)c5)oc5cc(O)c(C(=O)O)cc45)nn3)sc2c1`, the IC50 in test [1] was determined as 0.877 µM; in test [2], 6.36 µM; in test [3], 39.9 µM; in test [4], 0.217 µM.

For the compound `COC(=O)c1cc2c(-c3cn(CCCC(=O)Nc4ccc(Cl)c5ccccc45)nn3)c(-c3ccccc3)oc2cc1O`, the 50% inhibitory concentration (IC50) came out at 16.2 µM in test [1], 32 µM in test [2], 44.4 µM in test [3] and 11.5 µM in test [4].
